Results collected from several papers.
Each line is one published result; the experiments were not run side by side.
JAK1: Tyrosine-protein kinase JAK1 (JAK1, Homo sapiens, UniProt P23458)
JAK1 JH1: Tyrosine-protein kinase JAK1, JH1 (JAK1, Homo sapiens, UniProt P23458)
JAK1 JH2: Tyrosine-protein kinase JAK1, JH2 (JAK1, Homo sapiens, UniProt P23458)

SMILES | target | read-out | mode | technique | tested at | endpoint | result
C#Cc1n[nH]c2c(-c3cn(C(C)c4ccccn4)c(=O)[nH]c3=O)cc(F)cc12 (centres unmarked) | JAK1 | enzyme activity | inhibitor | – | 1 µM | inhibition | -2.3%
Cn1cc(-c2cccc(N3CCc4c(sc5c4CC(C)(C)C5)C3=O)c2CO)cc(Nc2ccncn2)c1=O | JAK1 | enzyme activity | inhibitor | – | 1 µM | inhibition | -2%
CC(C)(C)c1cc(C=C(C#N)C#N)cc(Br)c1O | JAK1 | enzyme activity | inhibitor | – | 0.5 µM | remaining activity | 107%
Nc1ncc(-c2nc(N3CCOCC3)nc(N3CCOCC3)n2)c(C(F)F)n1 | JAK1 JH1 | binding | – | competition with immobilised ligand | 10 µM | remaining binding | 90%
O=c1[nH]c2ccccc2n1C1CCN(Cc2ccc(-c3[nH]c4cc5ncnc5cc4nc3-c3ccccc3)cc2)CC1 | JAK1 | cell-free assay | – | – | 0.5 µM | remaining signal | 94.6%
COc1cc(Nc2ncc(F)c(Nc3ccc4c(n3)NC(=O)C(C)(C)O4)n2)cc(OC)c1OC | JAK1 JH1 | binding | – | competition with immobilised ligand | 10 µM | inhibition | 100%
COc1ncccc1-c1cnn2ccc(N3CCN(C(=O)OC(C)C)CC3)nc12 | JAK1 | binding | – | competition with immobilised ligand | 1 µM | remaining binding | 100%
N#CC1(c2ccccn2)CCN(Cc2cc(C(=O)O)c(=O)n3ccccc23)CC1 | JAK1 JH2 | cell-free assay | – | competition with immobilised ligand | 1 µM | remaining binding | 84%
Cc1nn(C)cc1-c1nc2c(N3CCN(Cc4ccc(Cl)cc4)CC3)c(Cl)cnc2[nH]1 | JAK1 JH1 | binding | – | competition with immobilised ligand | 1 µM | remaining binding | 46%
Cn1cc(-c2cc(F)cc(N3CCn4c(cc5c4CCCC5)C3=O)c2CO)cc(Nc2ccc(N3CCN(C4COC4)CC3)cn2)c1=O | JAK1 | enzyme activity | inhibitor | – | 0.1 µM | inhibition | 6%
Cn1cncc1[C@](O)(COc1ccc(C#N)cc1-c1ccc(OC(F)(F)F)cc1)c1ccc(C#N)cc1 | JAK1 JH2 | cell-free assay | – | competition with immobilised ligand | 1 µM | remaining binding | 70%
